From ChEMBL document CHEMBL5113523, “Discovery of Cyclic Peptide Inhibitors Targeting PD-L1 for Cancer Immunotherapy” (J Med Chem, 2022) come the findings set out here.

Active and inactive are the calls of the source. Bridge positions count the residues as written; N and C are the ends. Peptide text beside a SMILES is read from it.

A word on the IC50: it is the concentration at which inhibition is half-maximal. For orientation: half-life means the time needed for the level to fall by half in the phase considered.

Series [1] concerns the target T1, Programmed cell death protein 1/Programmed cell death 1 ligand 1 (Homo sapiens, UniProt Q9NZQ7). The experiment in a line: Inhibition of human PD-1/PD-L1 interaction by surface plasmon resonance analysis. It counts as protein-complex assay. The procedure, abridged:
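Competitive SPR with PD-1 immobilised on the chip. Various peptide concentrations were preincubated with human PD-L1 in running buffer, then injected. PD-L1 alone was injected as the control. Blocking was taken from the drop in SPR response relative to that control. Mean ± SD, n = 3.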

Series [2] is described as follows: Stability of the compound in human serum assessed as compound remaining measured after 3 hrs by LC-MS/MS analysis relative to control. It counts as ADME, cell-free. The conditions noted are these: read-out: Stability. The method, boiled down:
(§1)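 Peptide incubated in 50% human serum at 37 °C. Aliquots taken at set time points up to 3 h and the intact peptide quantified by LC-MS/MS. Mean ± SD, n = 3.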

Series [3] has as its target T1, Programmed cell death protein 1/Programmed cell death 1 ligand 1. Nature of the series: Inhibition of human recombinant PD-1/PD-L1 interaction preincubated with compound for 2 hrs followed by PD-1 protein addition and measured after 1.5 hrs by inhibitor screening ELISA assay pair kit method. It counts as protein-complex assay. The procedure, abridged: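 Plates coated with 100 ng recombinant human PD-L1 at 4°C for 16 h, washed with PBS pH 7.2-7.4, then blocked with 2% BSA for 1.5 h at 37°C. Peptides added at set concentrations for 2 h at 37°C, then biotinylated PD-1 for 1.5 h. Detection with streptavidin-HRP and chromogenic substrate, stopped with 2N H2SO4. A450 referenced to 540 nm. Mean ± SD, n = 3.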
Background: ELISA stands for enzyme-linked immunosorbent assay.

Series [4] is described as follows: Production against apoptosis in human PBMC cells cocultured with DU-145 cells assessed as increase in IFNgamma level in CD4+ T cell at 10 uM measured after 24 hrs by FACScalibur flow cytometry (reference value: 1.3%). It counts as functional. Background: Flow cytometry measures light scatter and fluorescence of single cells or particles in a stream.
The target of series [5] is Programmed cell death protein 1/Programmed cell death 1 ligand 1 (Mus musculus, UniProt Q9EP73). Nature of the series: Inhibition of mouse recombinant PD-1/PD-L1 interaction preincubated with compound for 2 hrs followed by PD-1 protein addition and measured after 1.5 hrs by inhibitor screening ELISA assay pair kit method. It counts as protein-complex assay. The method, boiled down:
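Plate-based ELISA. Mouse PD-L1 (100 ng) coated for 16 h at 4 °C, then blocked with 2% BSA for 1.5 h at 37 °C. Peptide added for 2 h at 37 °C, then biotinylated mouse PD-1 for 1.5 h. Detection with streptavidin-HRP and chromogenic substrate, stopped with 2N H2SO4; OD450 referenced to OD540. IC50 determined; mean ± SD, n = 3.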

Series [6] deals with Programmed cell death 1 ligand 1 (Homo sapiens) (UniProt Q9NZQ7). The experiment in a line: Binding affinity to PD-L1 overexpressing in human MDA-MB-231 cells at 25 to 100 nM incubated for 1 hr by flow cytometry analysis. The class given is cell-based. The conditions noted are these: dose 25-100 nM. The method, boiled down: (§2)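 Cells detached with enzyme-free dissociation buffer, suspended in PBS at 1×10^6 cells/mL, incubated with Cy5-labelled peptide at various concentrations for 1 h at 37 °C under slow rotation. Cells spun at 300g for 10 min, washed, resuspended in PBS and read by flow cytometry. PD-L1 knockout MDA-MB-231 served as the negative cell line. Mean ± SD, n = 3.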

A short description of series [7]: Stability of the compound in 50% human serum assessed as half life measured upto 200 mins by LC-MS/MS analysis. The class given is ADME, cell-free. The procedure, abridged: as §1
The nature of series [8]: Production against apoptosis in human PBMC cells cocultured with DU-145 cells assessed as reduction in apoptosis of T cells at 10 uM measured after 24 hrs by annexin V-FITC/PI staining based FACScalibur flow cytometry (reference value: 24.5%). On the set-up: scale not given: the % may be the effect or the level left. The class given is functional.
The next series is filed under the species Homo sapiens. Nature of the series: Antiproliferative activity against human DU-145 cells cocultured with PBMC cells at 10 uM incubated for 24 hrs by CellTiter-Glo luminescent cell viability assay. The class given is functional, cell-based. A general note: In ATP-based viability assays light output follows the ATP content of the culture.
The target of series [9] is Programmed cell death 1 ligand 1 (Homo sapiens) (UniProt Q9NZQ7). Nature of the series: Binding affinity to PD-L1 overexpressing in human DU-145 cells at 25 to 100 nM incubated for 1 hr by flow cytometry analysis. The class given is cell-based. Particulars: dose 25-100 nM. The method, boiled down: as §2
Series [10] is described as follows: Production against apoptosis in human PBMC cells cocultured with DU-145 cells assessed as increase in IFNgamma level in CD8+ T cell at 10 uM measured after 24 hrs by FACScalibur flow cytometry (reference value: 1.3%). It counts as functional.
For series [11], the target named is Programmed cell death 1 ligand 1 (Homo sapiens) (UniProt Q9NZQ7). Nature of the series: Binding affinity to PD-L1 deficient in human MCF7 cells at 25 to 100 nM incubated for 1 hr by flow cytometry analysis. The class given is cell-based. The conditions noted are these: dose 25-100 nM.
The test system of series [12] is CT26. The experiment in a line: Antitumor activity against mouse CT26 cells implanted in BALB/c mouse syngeneic model assessed as tumor growth inhibition at 0.5 mg/kg, ip administered daily starting from day 10 post inoculation and measured on day 18 (reference value: 0%). It counts as functional. Particulars: CT26, 216 h, time 9 day, read-out: TGI. The procedure, abridged:
(§3)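 Balb/c mice (4 male + 4 female per group) implanted subcutaneously in right flank with ~1×10^6 CT26 cells; treatment began when tumors reached 200-250 mm3. Daily intraperitoneal dosing days 10–18, saline vehicle control group. Caliper volume = 1/2 × length × width2. TGI (%) = [1 − RTV treated/RTV control] × 100, RTV = day-18 volume / day-10 volume.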

Series [13] concerns CT26. The experiment in a line: Antitumor activity against mouse CT26 cells implanted in BALB/c mouse syngeneic model at 0.5 mg/kg, ip administered daily starting from day 10 post inoculation and measured on day 18. The class given is functional, organism-based. The conditions noted are these: time 9.0 day. The method, boiled down:
as §3

Series [14] in a line: Toxicity in BALB/c syngenic mouse bearing CT26 cells assessed as improvement in animal survival at 0.5 mg/kg, ip administered daily starting from day 10 post inoculation and measured on day 18. It counts as organism-based. Particulars: in vivo, 216 h, time 9 day. The method, boiled down: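 Male and female Balb/c mice (4 of each per group) with about 1×10^6 CT26 cells implanted subcutaneously in the right flank. Grouped when tumours reached 200-250 mm3. Dosed 0.5 mg/kg i.p. daily from day 10 to day 18; saline i.p. as negative control. Caliper volume = 1/2 × length × width². Survival curves recorded.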

Series [15] is described as follows: Stability of the compound in human serum assessed as drug degradation measured after 3 hrs by LC-MS/MS analysis. The class given is ADME, cell-free. The procedure, abridged: as §1

T1 sequence (Q15116 whole entry): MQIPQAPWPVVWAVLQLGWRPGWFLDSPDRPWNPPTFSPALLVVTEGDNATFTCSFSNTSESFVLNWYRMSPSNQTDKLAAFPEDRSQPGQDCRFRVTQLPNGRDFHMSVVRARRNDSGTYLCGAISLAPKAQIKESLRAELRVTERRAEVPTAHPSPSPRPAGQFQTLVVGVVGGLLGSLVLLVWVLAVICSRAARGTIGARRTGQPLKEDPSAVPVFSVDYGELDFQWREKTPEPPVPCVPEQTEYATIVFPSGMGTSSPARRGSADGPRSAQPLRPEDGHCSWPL
T1 sequence (Q9NZQ7 whole entry): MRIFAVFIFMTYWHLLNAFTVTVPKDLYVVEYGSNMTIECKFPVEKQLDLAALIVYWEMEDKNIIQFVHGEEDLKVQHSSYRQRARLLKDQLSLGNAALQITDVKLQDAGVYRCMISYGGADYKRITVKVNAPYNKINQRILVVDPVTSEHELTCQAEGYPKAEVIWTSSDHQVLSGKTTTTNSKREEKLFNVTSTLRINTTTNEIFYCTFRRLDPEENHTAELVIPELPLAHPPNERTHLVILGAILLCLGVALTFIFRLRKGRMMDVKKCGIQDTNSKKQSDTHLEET
Programmed cell death 1 ligand 1 (Homo sapiens), sequence (Q9NZQ7 whole entry): as above
Programmed cell death protein 1/Programmed cell death 1 ligand 1 (Mus musculus, UniProt Q9EP73), sequence (Q9EP73 whole entry): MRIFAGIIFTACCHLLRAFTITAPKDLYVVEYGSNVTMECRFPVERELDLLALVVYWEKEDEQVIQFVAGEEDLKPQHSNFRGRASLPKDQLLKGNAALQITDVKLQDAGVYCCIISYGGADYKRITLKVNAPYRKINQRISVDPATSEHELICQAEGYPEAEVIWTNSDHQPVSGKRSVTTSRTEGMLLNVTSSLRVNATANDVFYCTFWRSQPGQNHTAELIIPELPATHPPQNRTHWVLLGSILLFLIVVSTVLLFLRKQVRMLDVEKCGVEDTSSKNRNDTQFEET
Programmed cell death protein 1/Programmed cell death 1 ligand 1 (Mus musculus, UniProt Q9EP73), sequence (Q02242 whole entry, further chain): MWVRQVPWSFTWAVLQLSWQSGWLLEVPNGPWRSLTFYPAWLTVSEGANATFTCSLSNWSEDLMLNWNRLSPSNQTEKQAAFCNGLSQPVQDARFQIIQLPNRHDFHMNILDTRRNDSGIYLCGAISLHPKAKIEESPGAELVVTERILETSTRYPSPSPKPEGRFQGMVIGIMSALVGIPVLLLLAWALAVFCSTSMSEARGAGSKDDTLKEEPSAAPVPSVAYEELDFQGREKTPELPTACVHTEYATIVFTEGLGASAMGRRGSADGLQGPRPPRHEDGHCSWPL

In the case of `CC(=O)N[C@H]1CSSC[C@@H](C(=O)N[C@@H](Cc2c[nH]c3ccccc23)C(=O)N[C@@H](CC(N)=O)C(=O)N[C@@H](CC(C)C)C(=O)N[C@@H](CC(N)=O)C(=O)N[C@H](C(N)=O)[C@@H](C)O)NC(=O)[C@H](Cc2ccc(O)cc2)NC(=O)[C@H](Cc2ccc(O)cc2)NC(=O)[C@H](CO)NC(=O)[C@H](CCCNC(=N)N)NC(=O)[C@H](Cc2c[nH]cn2)NC1=O` (Ac-CHRSYYCWNLNT-NH2; disulfide 1-7), the results for the IC50 in series [1], in series [3] and in series [5] were 143 nM, 440 nM and 464 nM, respectively. Further, the remaining at 3 h in series [2] turned out to be 25%. In addition, the Activity in series [4] was 1.3%; in [8] it was 10.6%; in series [10], 1.5%; in series [14], “Toxic”. The outcome (in series [6]; in the series listed under Homo sapiens; in series [9]; in [11]; with CT26 [13]) was Active. Also, the half-life in series [7] was 70.8 min. In addition, the inhibition in vivo at 0.5 mg/kg in the series on CT26 [12] turned out to be 33%.
Consider `CC(=O)N[C@H]1CSSC[C@@H](C(N)=O)NC(=O)[C@H](CC(N)=O)NC(=O)[C@H](CC(C)C)NC(=O)[C@H](CC(N)=O)NC(=O)[C@H](Cc2c[nH]c3ccccc23)NC(=O)[C@H]([C@@H](C)O)NC(=O)[C@H](Cc2ccc(O)cc2)NC(=O)[C@H](Cc2ccc(O)cc2)NC(=O)[C@H](CO)NC(=O)[C@H](CCCNC(=N)N)NC(=O)[C@H](Cc2c[nH]cn2)NC1=O` (Ac-CHRSYYTWNLNC-NH2; disulfide 1-12), for which the half-inhibitory concentration (IC50) turned out to be 119 nM in series [1], 180 nM in series [3] and 552 nM in series [5]. In addition, the Activity was 1.5% in series [4], 12.2% in series [8], 1.7% in series [10] and “Toxic” in series [14]. In addition, the result (in series [6]; in the series listed under Homo sapiens; in series [9]; in series [11]; in the series on CT26 [13]) was Active. Moreover, the half-life in series [7] was determined as 38.1 min. For the same molecule, the inhibition in vivo at 0.5 mg/kg in the series with CT26 [12] was determined as 60.6%.
For H-WHRSYYTWNLNT-OH, the Activity was 1.5% in series [4], 14.5% in series [8], 1.4% in series [10] and “Non-Toxic” in series [14]. Also, the half-maximal inhibitory concentration (IC50) in series [5] was 4280 nM. Also, the result in series [6], in series [9] and in [11] was Active. Besides, the Drug degradation entry in series [15] is reported as “Active”. In the series on CT26 [12], the inhibition in vivo at 0.5 mg/kg stood at 16.3%.
